What was measured:
[1] = Rate constants determined using 31P NMR Kinetics experiments at 37 degrees Centigrade; format: ADME
Summary of the method: (§1)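 Compound (0.015-0.076 mmol) dissolved in about 90 µL CH3CN or THF, then diluted to 0.50 mL with 0.1-0.4 M cacodylate or acetate buffer; pH 7.4 target (7.0-8.0 accepted), 37 °C. Monitored by 31P NMR every 2.5 min for 30 min, then every 5 min; relative peak areas fitted by least squares to first-order kinetics to give rate constants and t1/2.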

[2] = Half-life period for the compound was determined; format: ADME; summary of the method: as §1

| Compound | K [1] | half-life [2] |
| --- | --- | --- |
| O=P(O)(OCC1CCCO1)On1nnc2ccccc21 (centres undefined) | 0.011 min⁻¹ | 61 min |
| COP(=O)(OCC1CCCO1)N(C)CCO (centres undefined) | 0.43 min⁻¹ | 1.6 min |
| CN(CCBr)P(=O)(OCC1CCCO1)On1nnc2ccccc21 (centres undefined) | 0.094 min⁻¹ | 7.4 min |
| Cc1cn([C@H]2C[C@H](O)[C@@H](COP(=O)(On3nnc4ccccc43)N(C)CCBr)O2)c(=O)[nH]c1=O (some centres undefined) | 0.15 min⁻¹ | 4.7 min |
| CCN(CC)CC.Cc1cn([C@H]2C[C@H](O)[C@@H](COP(=O)(O)N(C)CCBr)O2)c(=O)[nH]c1=O | 0.19 min⁻¹ | 3.7 min |
| Cc1cn([C@H]2C[C@H](O)[C@@H](COP(=O)(O)On3nnc4ccccc43)O2)c(=O)[nH]c1=O | 0.0042 min⁻¹ | 164 min |
| Cc1cn([C@H]2C[C@H](O)[C@@H](COP(=O)(O)N(C)CCBr)O2)c(=O)[nH]c1=O | 0.2 min⁻¹ | 3.4 min |

Reference: ChEMBL document CHEMBL1133514, “Activation mechanisms of nucleoside phosphoramidate prodrugs” (J Med Chem, 2000)
